Screens deposited in PubChem BioAssay by several laboratories.
SENP7 block – SENP7 protease inhibitors, primary screen, biochemical, luminescence, uHTS | 330,000 tested, 1.5% active | Sentrin-specific protease 7 (Homo sapiens), Q9BQF6 | inhibition, % at 5 µM | recombinant SENP7, Z-RLRGG-aminoluciferin luminescence, 40 min | AID 434973, 2010;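 active = inhibition above about 50% at the single test dose, limit read from the data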;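 note: plate controls were DMSO with enzyme for no effect and no enzyme buffer wells for full effect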
SENP8 block-1 – human SENP8 protease inhibitors, primary screen, biochemical, fluorescence, Nedd8 protein substrate, uHTS; inhibition, % at 20 µM; recombinant SENP8; 360,000 tested, 0.64% active; Sentrin-specific protease 8 (Homo sapiens), Q96LD8; in the data active = inhibition mostly above about 40%, no sharp cut-off; inactive = mostly below about 27%
Target sequence (Q96LD8 whole entry, looked up): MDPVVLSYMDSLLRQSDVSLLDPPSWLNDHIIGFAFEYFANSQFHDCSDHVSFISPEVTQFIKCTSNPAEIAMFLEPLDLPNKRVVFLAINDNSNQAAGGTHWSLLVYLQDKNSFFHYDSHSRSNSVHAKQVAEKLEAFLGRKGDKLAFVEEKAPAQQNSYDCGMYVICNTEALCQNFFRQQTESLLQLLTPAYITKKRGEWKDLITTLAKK
SENP1 FRET inh – human SENP1 catalytic domain inhibitors, primary screen, biochemical, FRET, uHTS; inhibition, % at 10 µM; 360,000 tested, 0.21% active; AID 624204, 2012; Sentrin-specific protease 1 (Homo sapiens), Q9P0U3; recombinant SENP1 catalytic domain, CyPet-SUMO1-YPet FRET cleavage;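 active = inhibition at least 30% at 10 µM, raw YFP signal under a set limit, fluorescence ratio 0.5 to 1.5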;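 note: 0% = enzyme with DMSO and 100% = no enzyme wells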
Target sequence (Q9P0U3 419-644 limits assumed): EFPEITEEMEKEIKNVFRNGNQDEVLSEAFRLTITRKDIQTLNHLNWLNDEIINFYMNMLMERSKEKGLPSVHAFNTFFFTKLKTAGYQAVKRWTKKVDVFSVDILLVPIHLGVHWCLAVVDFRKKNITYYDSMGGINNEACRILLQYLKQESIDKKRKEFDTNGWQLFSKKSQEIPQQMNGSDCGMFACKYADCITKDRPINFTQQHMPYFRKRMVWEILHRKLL
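System: Recombinant human SENP1 catalytic domain, His6-tagged | Incubation: Enzyme reaction for 50 min at room temperature, dark | Medium: Tris pH 8 with BME, BSA, NP40 and catalase | Also added: 25 nM SUMO1 FRET substrate | Compound: 10 µM single point, 0.5% DMSO | Measured by: FRET fluorescence in CFP and YFP emission channels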
UCH37 DUB inh – inhibitors of human UCH37 deubiquitinase, primary screen, biochemical, Ub-AMC cleavage, fluorescence. Ubiquitin carboxyl-terminal hydrolase isozyme L5 (Homo sapiens), Q9Y5K5. 330,000 tested, 0.33% active. purified proteasome/UCH37. inhibition, % (concentration not given with the values);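 active = mean inhibition over replicate wells above about 20%, limit read from the data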;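 note: 0% = compound-free wells with enzyme and 100% = wells lacking proteasome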
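assay system = human UCH37 enzyme supplied as purified proteasome complex | amount = proteasome at 0.15 nM in the dispensed enzyme solution | schedule = 30 min compound-proteasome preincubation then 25 min substrate reaction, room temperature | measured by = fluorescence, ex 355 nm, em 460 nm | benchmarks = no-proteasome wells (full inhibition) and compound-free wells (no inhibition)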
SENP8 block-2 – SENP8 protease inhibitors, primary screen, biochemical, luminescence; Sentrin-specific protease 8 (Homo sapiens), Q96LD8; purified SENP8, Z-RLRGG-aminoluciferin cleavage; inhibition, % at 10 µM; 330,000 tested, 1.2% active; AID 2540, 2010; in the data active = inhibition above about 50%
SENP6 block – SENP6 protease inhibitors, primary screen, biochemical, luminescence, uHTS | Sentrin-specific protease 6 (Homo sapiens), Q9GZR1 | AID 2599, 2010 | 330,000 tested, 1.8% active | inhibition, % at 10 µM | Recombinant SENP6 catalytic domain, aminoluciferin luminescence;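 active = inhibition above about 50% at the single tested dose, limit read from the data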;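 note: plate controls were DMSO wells with enzyme for no effect and DMSO wells lacking enzyme for full effect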
SENP8 confirm – SENP8 protease inhibitors, retest, confirmation, biochemical, luminescence, single concentration; shares compounds with SENP7 block; Recombinant SENP8, Z-RLRGG-aminoluciferin luminescence, 60 min; inhibition, % at 12.5 µM; 6,200 tested, 40% active;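 active = mean inhibition across replicates above about 50%, limit read from the data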
SENP6 conf – SENP6 protease inhibitors, confirmation, biochemical, luminescence, single concentration. AID 488915, 2010. 6,200 tested, 58% active. shares compounds with SENP7 block. inhibition, % at 12.5 µM. recombinant SENP6, Z-RLRGG-aminoluciferin luminescence
SENP7 confirm – SENP7 protease inhibitors, retest, confirmation, biochemical, luminescence, single concentration | shares compounds with SENP7 block | recombinant SENP7, Z-RLRGG-aminoluciferin luminescence, 40 min | inhibition, % at 12.5 µM | 6,200 tested, 69% active | AID 488917, 2010
Casp3 SENP sel – caspase-3 protease inhibitors, confirmation, selectivity assay for SENP inhibitor project, biochemical, single concentration; shares compounds with SENP7 block; purified caspase-3, Z-DEVD-aminoluciferin luminescence, 60 min; inhibition, % at 12.5 µM; 6,200 tested, 60% active;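 active = mean inhibition above about 50%, limit read from the data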;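 note: plate controls were enzyme with DMSO for no effect and wells without caspase-3 for full effect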
Target sequence (P42574 28-227 limits assumed): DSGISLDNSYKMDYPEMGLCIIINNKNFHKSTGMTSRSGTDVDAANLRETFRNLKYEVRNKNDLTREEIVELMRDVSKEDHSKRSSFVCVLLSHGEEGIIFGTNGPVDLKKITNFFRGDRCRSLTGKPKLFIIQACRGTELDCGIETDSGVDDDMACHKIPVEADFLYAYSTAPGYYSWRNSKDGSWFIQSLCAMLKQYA
SENP luc ctr – luminescence interference (SENP counter-screen); shares compounds with SENP7 block; Pre-incubated SENP8/Z-RLRGG-aminoluciferin, luciferase luminescence interference; inhibition, % at 12.5 µM; 6,200 tested, 39% active;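 active = mean inhibition above about 50% when retested at one dose, limit read from the data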;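 note: plate controls were DMSO wells with completed reaction for no effect and substrate without enzyme for full effect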
An asterisk follows results filed as active; i = inactive; . = no result given. A selection: hits, their analogues and other compounds. The true share with any hit is near 2.6%.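 Rule for the calls, unless noted: active = mean inhibition above about 50% in the one-dose retest (limit read from the data); inactive = the rest.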

SMILES | SENP7 block | SENP8 block-1 | SENP1 FRET inh | UCH37 DUB inh | SENP8 block-2 | SENP6 block | SENP8 confirm | SENP6 conf | SENP7 confirm | Casp3 SENP sel | SENP luc ctr
OC(CCN1CCCCC1)(c1ccccc1)C1C[C@@H]2C=C[C@H]1C2 (some centres undefined) | 5 | 9 | 3 | 7 | -4 | -10 | . | . | . | . | .
CN1CCN(C(=O)c2c(NC(=O)c3ccco3)sc3c2CCC(C(C)(C)C)C3)CC1 (centres undefined) | -3 | -42 | -4 | -1 | -2 | -1 | . | . | . | . | .
O=C(Nc1nccs1)c1ccc2c(c1)OCO2 | 48 | 6 | -2 | . | 44 | 63* | -5 | 8 | 68* | 67* | 0
COc1ccccc1Nc1nc2nonc2[nH]c1=O | -12 | -2 | 4 | 7 | -23 | -9 | . | . | . | . | .
CC(/C=N/NC(=O)c1cccc(F)c1)=C\c1ccccc1 | 79* | -3 | 1 | . | 67* | 83* | 76* | 78* | 95* | 82* | 71*
Clc1cnc(NN=Cc2ccncc2)c(Cl)c1 | . | . | . | 16 | . | . | . | . | . | . | .
NNc1nc(C(F)(F)F)nc2ccccc12 | -5 | -5 | 6 | 3 | -5 | -14 | . | . | . | . | .
Cc1ccc(S(=O)(=O)N=C(CCl)N2CCOCC2)cc1 | . | . | . | 1 | . | . | . | . | . | . | .
O=C(Nc1ccc(N2CCOCC2)cc1)c1nc2ccccc2s1 | 98* | 37 | 7 | 5 | 75* | 95* | -23 | 12 | 26 | 17 | 45
O=C(Nc1ccc2c(c1)OCCO2)c1cc2ccccc2o1 | 78* | 0 | 1 | 2 | 61* | 81* | 2 | 84* | 97* | 80* | 79*
Cc1nnc(N/N=C/c2ccccc2C(F)(F)F)n1N | 0 | 12 | 2 | . | 4 | 16 | . | . | . | . | .
O=C(CNC(=O)c1ccc(S(=O)(=O)N2CCCC2)cc1)NN=Cc1ccccc1Cl | . | . | . | 4 | . | . | . | . | . | . | .
Cn1cccc1C=NNC(=O)c1ccccn1 | . | . | . | 14 | . | . | . | . | . | . | .
CC(=O)Oc1ccc(C(=O)NCCc2ccccc2)cc1 | 36 | 0 | 2 | 0 | 10 | 34 | . | . | . | . | .
COc1ccc(OC)c(Nc2cc3ccccc3c(=O)[nH]2)c1 | 97* | i | -41 | -2 | 88* | 94* | 31 | 74* | 41 | 11 | -8
Cn1cc(C(=O)NN=Cc2cccc([N+](=O)[O-])c2)c2ccccc21 | . | . | . | 3 | . | . | . | . | . | . | .
O=C(O)c1ccc(/C=N\Nc2ccccn2)cc1 | 95* | -3 | 2 | . | 89* | 92* | 95* | 96* | 102* | 98* | 89*
Nc1ccc2nc(-c3ccccn3)[nH]c2c1 | 52* | -406 | -36 | 2 | 38 | 52* | 42 | 51* | 79* | 82* | 49
Fc1ccc(-c2cn3cc(C(F)(F)F)cc(Cl)c3n2)cc1 | 82* | -150 | -2 | -6 | 34 | 75* | 59* | 77* | 86* | 58* | 46
COc1cccc(C(=O)Nc2nc3ccccc3s2)c1 | 91* | -17 | -4 | 0 | 86* | 90* | 90* | 91* | 99* | 83* | 60*
O=C(COc1ccccc1)Nc1cccc(-c2ccc(N3CCOCC3)nn2)c1 | 53* | -22 | 1 | -1 | 29 | 61* | -26 | 28 | 76* | 66* | -7
CC1(C)Oc2ccc3ccc(=O)oc3c2C(C=NO)=C1Cl | . | . | . | 0 | . | . | . | . | . | . | .
Cc1csc(NC(=O)c2ccc3c(c2)OCO3)n1 | 86* | -19 | -2 | 5 | 75* | 85* | 43 | 80* | 96* | 90* | 82*
COC(=O)NN=Cc1ccc(-c2cc(Cl)cc(Cl)c2)o1 | . | . | . | 0 | . | . | . | . | . | . | .
O=C(Nc1scc(-c2cccs2)c1C(=O)O)c1cccs1 | -8 | -127 | -1 | 0 | 76* | 87* | -20 | 80* | 95* | 80* | 85*
SMILES | SENP7 block | SENP8 block-1 | SENP1 FRET inh | UCH37 DUB inh | SENP8 block-2 | SENP6 block | SENP8 confirm | SENP6 conf | SENP7 confirm | Casp3 SENP sel | SENP luc ctr
O=C1NNC(c2ccccc2)=N/C1=C\c1ccco1 | -3 | 29 | -24 | 6 | 5 | 4 | . | . | . | . | .
CCCCCCn1ccc(=N)cc1 | -3 | 21 | 2 | 7 | -3 | 14 | . | . | . | . | .
O=[N+]([O-])c1ccc(O)c(C=NNc2ccccc2[N+](=O)[O-])c1 | . | . | . | -1 | . | . | . | . | . | . | .
CCc1cccc2c(C(=O)COC(=O)c3ccccc3)c[nH]c12 | 53* | 18 | 2 | 4 | 25 | 60* | 7 | 5 | 73* | 23 | 46
COc1cccc(NC(=O)c2ccc(NC(=O)C(C)(C)C)cc2)c1 | 72* | 27 | 1 | 2 | 37 | 73* | 71* | 66* | 86* | 82* | 70*
Cc1ccc(/C(N)=N/OC(=O)c2ccc3c(c2)OCO3)cc1 | 42 | 2 | 2 | -21 | 60* | 71* | 24 | 43 | 87* | 81* | 20
Cc1ccc(-c2cc(NC(=O)c3ccccc3)on2)cc1 | 87* | 9 | 2 | -10 | 52* | 50* | 34 | 43 | 92* | 63* | 2
O=C(c1cc(-c2ccc(Cl)c(Cl)c2)on1)N1CCCCC1 | 57* | 10 | 0 | 2 | 14 | 35 | 20 | 20 | 24 | 12 | 5
COc1ccc(N=C2NC(=O)CS2)c([N+](=O)[O-])c1 | 8 | 9 | 0 | 4 | 1 | 29 | . | . | . | . | .
